High-throughput results from PubChem.
The list is not random: actives were taken first. Their share in the collection is about 3.9%.
TAAR1 antagonist: antagonists of human TAAR1; inhibition, % at 3 µM; 1.5% of 360,000 active; AID 624466; CHO RD-HGA16 TAAR1, Fluo-8 calcium fluorescence, antagonist; Q96RJ0;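 active = inhibition above a per-plate cutoff, the mean inhibition of test compounds on that plate plus 3 SD, cut at about 49% in these data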
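test system = CHO RD-HGA16 cells bearing hTAAR1 | replication = singlicate | controls = DMSO-only wells and EC80 β-PEA-stimulated wells | reagent = EC80 β-phenethylamine stimulus | read-out basis = percent inhibition of PEA-evoked calcium signal, max/basal emission ratio | schedule = seeding 17-24 h prior, 75-min 37 °C, 30-min RT dye loading | signal = kinetic Fluo-8 calcium fluorescence measurement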
OX1R antag-1: human HCRTR1 antagonism; O43613; inhibition, % at 5 µM; CHO/OX1R cells, Fluo-8 calcium fluorescence, orexin A; AID 434989; 0.43% of 330,000 active;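 active = inhibition above its plate's threshold, mean inhibition of all tested compounds on the plate plus 3 SD, cut at about 37% in these data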
Target sequence (O43613 whole entry, looked up): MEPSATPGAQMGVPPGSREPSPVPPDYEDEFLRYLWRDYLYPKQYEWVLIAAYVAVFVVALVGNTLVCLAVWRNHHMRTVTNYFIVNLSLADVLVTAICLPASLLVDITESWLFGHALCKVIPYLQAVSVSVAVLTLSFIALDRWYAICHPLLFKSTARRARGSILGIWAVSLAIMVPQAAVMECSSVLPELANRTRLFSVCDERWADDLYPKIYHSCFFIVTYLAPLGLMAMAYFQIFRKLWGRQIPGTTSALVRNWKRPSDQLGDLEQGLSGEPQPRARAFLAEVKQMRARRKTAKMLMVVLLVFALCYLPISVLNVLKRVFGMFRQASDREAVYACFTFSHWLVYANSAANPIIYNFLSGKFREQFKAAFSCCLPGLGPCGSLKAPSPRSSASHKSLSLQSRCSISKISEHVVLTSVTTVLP
OX1R antag-2: OX1R (human) antagonism. O43613. OX1R-expressing cells, FRET antagonist read-out. inhibition, % at 6.6 µM. 1.8% of 330,000 active. AID 485270; in the data active = inhibition mostly above about 38%, no sharp cut-off; inactive = mostly below about 40%
TAAR1 agonist: human TAAR1 agonism. CHO RD-HGA16 TAAR1, Fluo-8 calcium fluorescence; vehicle wells 0%, saturating PEA agonist 100%. activation, % at 3 µM. 0.99% of 360,000 active. AID 624467;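 active = activation above the mean activation of all test compounds in the run plus 3 SD, cut at about 38% in these data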
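Test system: RD-HGA16 (CHO) cells co-expressing Gα16 and hTAAR1; dosing: one-point dosing at 3 µM (nominal); timing: 17-24 h seeding, 75 min 37 °C dye, 30 min RT; signal: kinetic Fluo-8 calcium fluorescence; read-out basis: % activation relative to PEA EC100 response; controls: DMSO and PEA EC100; replicates: n 1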
CHO parental Ca: signal in parental CHO cells, OX1R antagonist counter-screen | parental CHO-K1, ATP-induced calcium, Fluo-8 fluorescence | inhibition, % at 5.6 µM | 0.63% of 330,000 active | AID 463079;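 active = inhibition above that plate's mean sample inhibition plus 3 SD, cut at about 26% in these data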
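Material – parental CHO cells · Reagent – ATP stimulus · Compound – single nominal dose of 5.6 µM per compound · Detection – Fluo-8 fluorescence · Read-out basis – percent inhibition of calcium signal · Controls – ATP-challenged DMSO wells low, unchallenged DMSO wells high · Repeats – no replicates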
TAAR1 ag conf: human TAAR1 agonism, confirmed | CHO RD-HGA16 TAAR1, Fluo-8 calcium fluorescence; scaled: DMSO 0%, maximal phenethylamine 100% | shares compounds with TAAR1 agonist | 82% of 2,400 active | activation, % at 3 µM;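 active = activation above a cutoff set at the run's mean compound activation plus 3 SD, cut at about 39% in these data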
Ga16 ag counter: counter-screen for TAAR1 agonists: nonselective agonists in parental cells. activation, % at 3 µM. CHO-Ga16 parental, Fluo-8 calcium fluorescence; normalized to maximal ATP response, DMSO zero. 50% of 2,400 active. shares compounds with TAAR1 agonist;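 active = activation above the run cutoff, the mean activation over all tested wells plus 3 SD, cut at about 12% in these data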
TAAR1 desensitize: human TAAR1 agonist that also desensitizes the receptor. inhibition, % at 3 µM. AID 651951. 46% of 2,400 active. CHO RD-HGA16 hTAAR1, Fluo-8 calcium, beta-PEA response inhibition. shares compounds with TAAR1 agonist;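 active = inhibition above the run cutoff, the mean inhibition of all test compounds plus 3 SD, cut at about 49% in these data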;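 also: beta-PEA stimulus applied at its EC80; loss of beta-PEA calcium signal after compound pretreatment read as receptor desensitization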
Ga16 antag count: counter-screen for TAAR1 agonists: nonselective Ga16 antagonists; CHO-Ga16 ATP-induced calcium, Fluo-8 fluorescence; AID 651952; shares compounds with TAAR1 agonist; 39% of 2,400 active; inhibition, % at 3 µM;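 active = inhibition above the plate's mean compound inhibition plus 3 SD, computed per plate, cut at about 22% in these data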
A number is an active result; . = inactive; / = no result shown.

SMILES	TAAR1 antagonist	OX1R antag-1	OX1R antag-2	TAAR1 agonist	CHO parental Ca	TAAR1 ag conf	Ga16 ag counter	TAAR1 desensitize	Ga16 antag count
COCCCn1c(O)c(/C=C2\N=C(C#N)C(=Nc3ccc(C)cc3)O2)sc1=S	74	.	.	52	39	.	15	.	25
COC(=O)c1cccc(-n2sc3ccccc3c2=O)c1	.	.	.	63	.	50	22	.	.
Cc1ccccc1OCC(=O)N1CCc2ccccc2C1	.	.	.	42.0	.	88.5	.	.	.
CCCOc1cc(NCc2ccccc2)c2ncn(C(C)C)c2c1	.	.	.	61.1	.	41.1	17.8	.	.
O=C(NC1CCCc2ccccc21)c1cccc(S(=O)(=O)N2CCN(c3ccccc3)CC2)c1 (stereo unspecified)	.	.	.	46.7	.	.	.	.	21.5
CCN(CC)c1ccc(/C=C(\C#N)C(=O)c2ccc(Br)cc2)cc1	91	78	.	215	54	315	325	105	103
O=C(/C=C(\Nc1ccc(Br)c(F)c1)c1ccccc1)c1ccccc1	.	/	/	.	/	/	/	/	/
O=C(CCCN1C(=O)/C(=C/c2ccccc2Cl)SC1=S)Nc1ccccn1	.	.	.	.	.	/	/	/	/
C=CCN1CC(COCCCC)Oc2ccc(Cl)cc2S1(=O)=O (stereo unspecified)	.	/	/	.	/	/	/	/	/
CC(=O)c1cccc(-c2ccnc3c2CC(C(=O)Nc2ccc(C(C)C)cc2)O3)c1 (stereo unspecified)	.	/	/	.	/	/	/	/	/
Cc1ccc(C)n1-c1ccc(N2CCOCC2)c([N+](=O)[O-])c1	.	.	.	.	.	/	/	/	/
CC1CC(C)CN(C(=O)CSc2ncnc3sccc23)C1 (stereo unspecified)	.	.	.	.	.	/	/	/	/
CCOC1=CC2=C(C(=O)C(Cl)=CC2=O)[C@@H]2CN(S(=O)(=O)c3ccc(C)cc3)[C@@H](c3ccccc3)[C@H]12	.	/	/	.	/	/	/	/	/
Cc1ccccc1CN1[C@@H](C)[C@H](c2ccccc2)Oc2cccc(NCCc3ccccc3)c2S1(=O)=O	.	/	/	.	/	/	/	/	/
Nc1nc(N)c(N=O)c(Nc2ccc(Cl)c(Cl)c2)n1	.	/	/	109.0	/	136.0	58.3	70.9	.
O=C(CN(c1ccc(Cl)c(Cl)c1)S(=O)(=O)c1ccccc1)N1CCc2ccccc2C1	.	.	74	58	.	76	.	.	.
CCOC(=O)c1sc(NC(=O)CSc2nc(C)cc(C)n2)c(C#N)c1C	.	.	.	.	.	/	/	/	/
Cn1c(-c2ccc3c(c2)OCO3)cnc1NC(=O)CCC(=O)NCCc1ccccc1	.	.	.	46.7	.	40.5	.	.	.
Cc1cc(C)c(C(N)=O)c(Nc2cccc(Cl)c2)n1	.	.	.	.	.	/	/	/	/
O=S(=O)(NC1CCCC1)c1ccc(S(=O)(=O)NC2CCCC2)cc1	.	.	.	57	.	45	24	.	32
COc1ccccc1NC(=O)CN1CCN(C(=O)C2CCCO2)CC1 (stereo unspecified)	.	.	.	.	.	/	/	/	/
O=C(c1ccc(F)cc1)c1ccc(-c2ccc(F)cc2)nc1	.	.	.	.	.	/	/	/	/
COc1ccc(NC(=O)Nc2cccc3c2O[C@H](CN(C)C(=O)Nc2ccccc2)[C@@H](C)CN([C@H](C)CO)C3=O)cc1	.	.	.	.	.	/	/	/	/
CC(=O)Nc1ccc(-c2ccnc3c2CC(C(=O)NCC2CCOCC2)O3)cc1 (stereo unspecified)	.	/	/	.	/	/	/	/	/
O=C(c1ccc(CN2CCc3ccccc3C2)cc1)N1CCc2ccccc2C1	.	.	.	67.5	.	64.0	.	.	.
SMILES	TAAR1 antagonist	OX1R antag-1	OX1R antag-2	TAAR1 agonist	CHO parental Ca	TAAR1 ag conf	Ga16 ag counter	TAAR1 desensitize	Ga16 antag count
Cc1cc(Oc2cccnc2)ccc1NC(=O)Cc1c(C)[nH]c2ccccc12	.	/	/	.	/	/	/	/	/
O=[N+]([O-])c1ccc(COc2ccccc2CO)cc1	.	/	/	.	/	/	/	/	/
O=C(NCCc1ccccc1)C(=O)NCC1CCCN1S(=O)(=O)c1ccccc1 (stereo unspecified)	76	.	42	59	.	85	.	80	38
O=C(CCS(=O)(=O)c1ccc2c(c1)NC(=O)CS2)NCCc1ccccc1	.	.	.	67.8	.	67.6	.	.	.
CN1C(C(=O)NCCc2cccs2)CC2Cn3c(nc4cc(Cl)c(Cl)cc43)C21 (stereo unspecified)	.	.	.	68.6	.	82.8	.	.	.
COc1cccc(S(=O)(=O)N(C)C[C@@H]2Oc3cc(C#CCN(C)C)ccc3S(=O)(=O)N([C@H](C)CO)C[C@@H]2C)c1	.	/	/	.	/	/	/	/	/
O=C(NCCc1ccco1)C(=O)NCC1OCCCN1S(=O)(=O)c1ccccc1 (stereo unspecified)	.	.	.	66	.	.	.	.	.
COc1cc2nc(/C=C/c3ccc(N(C)C)cc3)sc2cc1SC	52.0	60.2	.	100.9	51.8	46.1	93.3	66.8	87.0
O=C1NC(=O)c2cc3ccccc3cc21	.	.	.	.	.	/	/	/	/
Cc1ccc(O)c(C(=O)CC(=O)c2cccc(F)c2)c1	.	.	.	54	.	.	19	.	22
O=C(O)c1cccc2c1C(=O)c1ccccc1-2	.	.	.	.	.	/	/	/	/
CCc1ccc(/C=C/C(=O)c2cc(Br)ccc(=O)c2O)cc1	.	.	.	.	.	/	/	/	/
O=C(Nc1ccccc1F)N1CCc2ccccc2C1	.	/	/	50.0	/	40.4	.	.	.
CC(=O)C1=C(O)C(=O)N(CCc2ccccc2)C1c1ccccc1[N+](=O)[O-] (stereo unspecified)	.	.	.	67	.	62	.	.	.
Cc1cc(C)c2nc(N3CCN(C)CC3)c(C#N)cc2c1	.	.	.	49	.	54	.	.	.
C/C(=N\NC(=O)c1nnn(-c2nonc2N)c1-c1ccccc1)c1ccco1	.	/	/	106	/	120	87	.	.
